pIC50: −log10 of the molar value. Activity calls are given as the source filed them. The calls are words filed in the database; no cut-off is given here.
Assays:
HOP-92 = assay: Growth inhibition of HOP92 cells; type: functional; conditions: Homo sapiens
SK-MEL-28 = assay: Growth inhibition of SK-MEL-28 cells; type: functional; conditions: Homo sapiens
A549 = assay: Growth inhibition of A549 cells; type: functional; conditions: Homo sapiens
OVCAR-3 = assay: Growth inhibition of OVCAR-3 cells; type: functional; conditions: Homo sapiens
MDA-N = assay: Growth inhibition of MDA-N cells; type: functional; conditions: Homo sapiens
NCI-H23 = assay: Growth inhibition of NCI-H23 cells; type: functional; conditions: Homo sapiens
SNB-75 = assay: Growth inhibition of SNB75 cells; type: functional; conditions: Homo sapiens
HL-60 [1] = assay: Cell cycle arrest in HL60 cells assessed as accumulation in G0/G1 phase at 6 uM; type: functional, Homo sapiens
In short: (§1)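 HL-60 cells exposed 24 or 48 h to drug or ethanol vehicle. Nuclei prepared by detergent-trypsin method: citrate/sucrose/DMSO buffer, trypsin, then trypsin inhibitor plus RNase A, then propidium iodide with spermine, 30 min at 4 °C. Filtered, resuspended, DNA content measured by flow cytometry. Percentages given for G0/G1, S and G2/M. Mean ± SEM.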

CCRF-CEM = assay: Growth inhibition of CCRF-CEM cells; type: functional; conditions: Homo sapiens
K562 = assay: Growth inhibition of K562 cells; type: functional; conditions: Homo sapiens
PC-3 = assay: Growth inhibition of PC3 cells; type: functional; conditions: Homo sapiens
HL-60 [2] = assay: Cell cycle arrest in HL60 cells assessed as accumulation in S phase at 6 uM; type: functional, Homo sapiens; in short: as §1
[3] = Cytotoxicity against Pgp overexpressing human NCI/ADR cells after 48 hrs by SRB binding assay; type: functional, cell-based; conditions: NCI/ADR-RES
In short: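 NCI/ADR (Pgp-overexpressing) cells seeded at ~15% confluency and allowed 24 h to attach. Exposed 48 h to graded concentrations, as solubility allowed, without vinblastine. Survival measured by sulforhodamine B binding as % decrease in SRB binding versus ethanol-vehicle controls, mean of three wells per condition.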

TK-10 = assay: Growth inhibition of TK10 cells; type: functional; conditions: Homo sapiens
[4] = Growth inhibition of NCI/ADR cells expressing Pgp/MRP1; type: functional, cell-based; conditions: Homo sapiens, NCI/ADR-RES
In short: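 NCI/ADR (Pgp-overexpressing) or MCF-7/VP (MRP1-expressing, Pgp-negative) cells were seeded at about 15% confluency and allowed to attach for 24 h. They were then exposed for 48 h to varying compound concentrations, limited by solubility, without added vinca drug. Survival was read by sulforhodamine B binding against ethanol solvent controls. Each value is the mean of three equally treated wells.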

A498 = assay: Growth inhibition of A498 cells; type: functional; conditions: Homo sapiens
MCF7 [5] = assay: Induction of microtubule loss in MCF7 cells after 24 hrs; type: functional, cell-based; conditions: Homo sapiens
MCF7 [6] = assay: Effect on Waf1 protein expression in MCF7 cells after 24 hrs; type: functional, cell-based; conditions: Homo sapiens
In short: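 MCF-7 cells exposed 24 h to the indicated concentrations or ethanol control. Cells lysed and protein levels assessed by Western blot. One of two similar experiments.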

Hs-578T = assay: Growth inhibition of HS578T cells; type: functional; conditions: Homo sapiens
M14 = assay: Growth inhibition of M14 cells; type: functional; conditions: Homo sapiens
SF-268 = assay: Growth inhibition of SF268 cells; type: functional; conditions: Homo sapiens
NCI/ADR-RES = assay: Growth inhibition of NCI/ADR-RES cells; type: functional; conditions: Homo sapiens
UACC-62 = assay: Growth inhibition of UACC62 cells; type: functional; conditions: Homo sapiens
ACHN = assay: Growth inhibition of ACHN cells; type: functional; conditions: Homo sapiens
SK-MEL-5 = assay: Growth inhibition of SK-MEL-5 cells; type: functional; conditions: Homo sapiens
CAKI-1 = assay: Growth inhibition of CAKI1 cells; type: functional; conditions: Homo sapiens
UACC-257 = assay: Growth inhibition of UACC257 cells; type: functional; conditions: Homo sapiens
SK-MEL-2 = assay: Growth inhibition of SK-MEL-2 cells; type: functional; conditions: Homo sapiens
786-0 = assay: Growth inhibition of 786-0 cells; type: functional; conditions: Homo sapiens
HT-29 = assay: Growth inhibition of HT29 cells; type: functional; conditions: Homo sapiens
MDA-MB-231 = assay: Growth inhibition of MDA-MB-231 cells; type: functional; conditions: Homo sapiens
KM12 = assay: Growth inhibition of KM12 cells; type: functional; conditions: Homo sapiens
SR = assay: Growth inhibition of SR cells; type: functional; conditions: Homo sapiens
MCF7 [7] = assay: Cytotoxicity against human MCF7 cells after 48 hrs by SRB binding assay; type: functional, cell-based; conditions: MCF7, 48 h
In short: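 Drug-sensitive MCF-7 cells seeded at ~15% confluency and allowed 24 h recovery. Exposed 48 h to graded concentrations. Survival measured by SRB binding as % decrease versus ethanol-vehicle controls, mean of triplicate wells.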

HL-60 [8] = assay: Growth inhibition of HL60 cells; type: functional; conditions: Homo sapiens
MCF7 [9] = assay: Growth inhibition of MCF7 cells; type: functional; conditions: Homo sapiens
DU-145 = assay: Growth inhibition of DU145 cells; type: functional; conditions: Homo sapiens
[10] = Cytotoxicity against human T24 cells after 48 hrs by SRB binding assay; type: cell-based; conditions: T-24, 48 h

In the case of COc1cc(CCc2cn(Cc3ccccc3)c3nc(N)nc(C)c23)cc(OC)c1OC, the GI50 (HOP-92) was 467 nM, the GI50 (SK-MEL-28) was over 1000 nM and the GI50 (A549) was 173 nM. For the same molecule, the GI50 (OVCAR-3) was 28.8 nM, the GI50 (MDA-N) was under 10 nM and the GI50 (NCI-H23) was 278 nM. For the same molecule, the GI50 (SNB-75) was 358 nM, the Activity (HL-60 [1]) was 80% and the GI50 (CCRF-CEM) was 58 nM. It also gave a GI50 (K562) of 84.6 nM, a GI50 (PC-3) of 47.9 nM and an Activity (HL-60 [2]) of 10.3%. For the same molecule, the pIC50 [3] was 6.60, the GI50 (TK-10) was 961 nM and the pIC50 [4] was 6.46. For the same molecule, the GI50 (A498) was 136 nM, the Activity (MCF7 [5]) was “Active” and the Activity (MCF7 [6]) was “Active”. It also gave a GI50 (Hs-578T) of 283 nM, a GI50 (M14) of 77 nM and a GI50 (SF-268) of 669 nM. The GI50 (NCI/ADR-RES) was 145 nM, the GI50 (UACC-62) was 39.9 nM and the GI50 (ACHN) was 728 nM. For the same molecule, the GI50 (SK-MEL-5) was 61.1 nM, the GI50 (CAKI-1) was 366 nM and the GI50 (UACC-257) was 80.2 nM. For the same molecule, the GI50 (SK-MEL-2) was 381 nM, the GI50 (786-0) was 254 nM and the GI50 (HT-29) was 281 nM. The GI50 (MDA-MB-231) was 595 nM, the GI50 (KM12) was 194 nM and the GI50 (SR) was 31.4 nM. It also gave a pIC50 (MCF7 [7]) of 6.52, a GI50 (HL-60 [8]) of 64.7 nM and a GI50 (MCF7 [9]) of 118 nM. For the same molecule, the GI50 (DU-145) was 224 nM and the pIC50 [10] was 6.55.

— ChEMBL document CHEMBL1145421, “Discovery of novel antitumor antimitotic agents that also reverse tumor resistance” (J Med Chem, 2007)
